The target of series [1] is T1, Androgen receptor (Homo sapiens, UniProt P10275).
T1 sequence (P10275 whole entry): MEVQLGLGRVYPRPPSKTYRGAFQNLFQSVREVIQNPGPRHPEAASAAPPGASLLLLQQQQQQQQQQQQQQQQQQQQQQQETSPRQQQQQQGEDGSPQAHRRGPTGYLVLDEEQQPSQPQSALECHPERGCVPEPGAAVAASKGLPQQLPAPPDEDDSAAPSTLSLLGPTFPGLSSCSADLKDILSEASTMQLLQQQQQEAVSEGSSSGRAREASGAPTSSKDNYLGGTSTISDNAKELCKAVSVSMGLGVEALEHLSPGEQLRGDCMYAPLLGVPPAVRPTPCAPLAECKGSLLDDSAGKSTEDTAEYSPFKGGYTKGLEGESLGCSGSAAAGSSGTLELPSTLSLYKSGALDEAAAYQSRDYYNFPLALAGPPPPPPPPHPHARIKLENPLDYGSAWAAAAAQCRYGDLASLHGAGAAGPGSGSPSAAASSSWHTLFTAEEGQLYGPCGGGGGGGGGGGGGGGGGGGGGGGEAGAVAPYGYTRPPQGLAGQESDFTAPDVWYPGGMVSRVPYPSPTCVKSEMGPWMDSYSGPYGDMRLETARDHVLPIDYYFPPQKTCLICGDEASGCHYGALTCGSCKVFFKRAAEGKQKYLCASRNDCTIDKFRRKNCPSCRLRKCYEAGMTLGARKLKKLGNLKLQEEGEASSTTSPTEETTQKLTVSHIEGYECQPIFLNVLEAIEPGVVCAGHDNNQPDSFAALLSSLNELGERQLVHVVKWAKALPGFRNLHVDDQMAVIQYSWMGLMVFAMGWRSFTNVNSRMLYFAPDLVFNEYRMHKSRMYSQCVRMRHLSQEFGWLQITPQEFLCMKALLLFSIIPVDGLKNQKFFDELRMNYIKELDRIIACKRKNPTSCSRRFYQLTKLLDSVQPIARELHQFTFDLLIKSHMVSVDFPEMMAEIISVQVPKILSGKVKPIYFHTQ
The series can be described thus: Inhibition of androgen receptor in human LNCAP cells after 1 day by luciferase reporter gene assay. It counts as cell-based.

Series [2] relates to LNCaP. The series can be described thus: Cytotoxicity against human LNCAP cells assessed as cell viability after 2 days by cell counting method. Format: functional, cell-based. Particulars: 48 h. The gist of the method: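 LNCap cells were grown in RPMI1640 with 10% FBS and penicillin/streptomycin at 37 °C in 5% CO2. They were seeded at 4 × 10³ cells/well, left 24 h, then exposed to compounds for 2 days. Viability was read by CCK-8 absorbance, in triplicate.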

Series [3] is described as follows: Octanol-water partition coefficient, log P of the compound by pH-metric method. Format: physicochemical.
A short description of series [4]: AUC (0 to infinity) in Sprague-Dawley rat at 2.5 mg/kg, iv. Format: ADME, organism-based. Also noted: time infinity, dose 2.5 mg/kg, route intravenous. Particulars: plasma. The procedure, abridged:
(§1)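 Male Sprague-Dawley rats, n = 3 per route, were given 2.5 mg/kg by either intravenous or oral dosing. Plasma concentration–time profiles were followed, and PK parameters were derived from them, with AUC taken over 0–72 h and also to infinity.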

The nature of series [5]: Elimination half life in Sprague-Dawley rat at 2.5 mg/kg, po. Also noted: dose 2.5 mg/kg, route oral. The following applies: in vivo, read-out: beta t1/2 (converted). It counts as ADME, organism-based. The gist of the method: as §1
The nature of series [6]: Tmax in Sprague-Dawley rat at 2.5 mg/kg, po. The following applies: in vivo. Format: ADME, organism-based. More on the design: dose 2.5 mg/kg, route oral. The gist of the method:
as §1

Series [7] is described as follows: Mean residence time in Sprague-Dawley rat at 2.5 mg/kg, po. Format: ADME, organism-based. Also noted: dose 2.5 mg/kg, route oral. The following applies: in vivo. The procedure, abridged:
as §1

In series [8] the target is CYP2D6 (Homo sapiens, UniProt P10635). The series can be described thus: Inhibition of CYP2D6 (unknown origin) at 10 uM relative to control. Format: ADME.
Series [9] in a line: AUC (0 to 72 hrs) in Sprague-Dawley rat at 2.5 mg/kg, po. Format: ADME, organism-based. Also noted: time < 72 hr, dose 2.5 mg/kg, route oral. Particulars: plasma. The gist of the method:
as §1

A short description of series [10]: AUC (0 to infinity) in Sprague-Dawley rat at 2.5 mg/kg, po. It counts as ADME, organism-based. More on the design: time infinity, dose 2.5 mg/kg, route oral. The following applies: plasma. The gist of the method:
as §1

Series [11] is described as follows: Permeability of the compound at pH 7.4 at 500 uM after 16 hrs by PAMPA. Particulars: pH 7.4, 16 h. Format: ADME. The gist of the method:
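PAMPA: the donor solution was diluted from a 1 mM DMSO stock into system buffer at pH 7.4. Lipid solution was applied to each filter membrane, and the receiver side held acceptor sink buffer. The plates were incubated 16 h at room temperature. Donor and receiver sides were analysed by UV spectrometry, and donor initial concentration was also measured.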

The nature of series [12]: Metabolic stability in rat liver microsomes assessed as compound remaining at […] after 1 hr. It counts as ADME, Microsome. The following applies: read-out: Stability.
Series [13] can be described thus: Mean residence time in Sprague-Dawley rat at 2.5 mg/kg, iv. Particulars: in vivo. It counts as ADME, organism-based. More on the design: dose 2.5 mg/kg, route intravenous. The gist of the method:
as §1

Series [14] is described as follows: Elimination half life in Sprague-Dawley rat at 2.5 mg/kg, iv. Format: ADME, organism-based. More on the design: dose 2.5 mg/kg, route intravenous. The following applies: in vivo, read-out: beta t1/2 (converted). The gist of the method: as §1
The target in series [15] is CYP3A4 (Homo sapiens, UniProt P08684). The series can be described thus: Inhibition of human recombinant CYP3A4 using dibenzylfluorescein as substrate at 10 uM preincubated for 20 mins prior to enzyme/substrate addition measured after 20 mins by fluorometric assay relative to control. The following applies: recombinant CYP3A4, probe dibenzylfluorescein. It counts as ADME. The gist of the method: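 Vivid fluorometric kit. Compounds were in acetonitrile, with an acetonitrile vehicle control. NADP-regenerating system (1.0 mM NADP+, 3.3 mM glucose-6-phosphate, 3.3 mM MgCl2, 0.4 U/mL G6PDH in 10 mM KPO4, pH 8.0) was preincubated with compound at 37 °C for 20 min. Then 0.5 pmol recombinant human CYP3A4 plus dibenzylfluorescein was added, 20 min, and the reaction was stopped. Background had enzyme/substrate added after the stop. Fluorescein read at ex 485/em 530 nm.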

Series [16] can be described thus: Cmax in Sprague-Dawley rat at 2.5 mg/kg, po. Format: ADME, organism-based. Also noted: dose 2.5 mg/kg, route oral. The following applies: in vivo. The gist of the method:
as §1

Series [17] in a line: AUC (0 to 72 hrs) in Sprague-Dawley rat at 2.5 mg/kg, iv. Format: ADME, organism-based. More on the design: time < 72 hr, dose 2.5 mg/kg, route intravenous. Particulars: plasma. The gist of the method:
as §1

Series [18] can be described thus: Volume of distribution at steady state in Sprague-Dawley rat at 2.5 mg/kg, iv. Format: ADME, organism-based. More on the design: dose 2.5 mg/kg, route intravenous. The following applies: in vivo, read-out: Vdss. The procedure, abridged: as §1
The nature of series [19]: Oral bioavailability in Sprague-Dawley rat at 2.5 mg/kg. It counts as ADME, organism-based. Particulars: in vivo. The procedure, abridged: as §1
A short description of series [20]: Blood clearance in Sprague-Dawley rat at 2.5 mg/kg, iv. It counts as ADME, organism-based. More on the design: dose 2.5 mg/kg, route intravenous. The procedure, abridged: as §1

CYP2D6, sequence (P10635 whole entry): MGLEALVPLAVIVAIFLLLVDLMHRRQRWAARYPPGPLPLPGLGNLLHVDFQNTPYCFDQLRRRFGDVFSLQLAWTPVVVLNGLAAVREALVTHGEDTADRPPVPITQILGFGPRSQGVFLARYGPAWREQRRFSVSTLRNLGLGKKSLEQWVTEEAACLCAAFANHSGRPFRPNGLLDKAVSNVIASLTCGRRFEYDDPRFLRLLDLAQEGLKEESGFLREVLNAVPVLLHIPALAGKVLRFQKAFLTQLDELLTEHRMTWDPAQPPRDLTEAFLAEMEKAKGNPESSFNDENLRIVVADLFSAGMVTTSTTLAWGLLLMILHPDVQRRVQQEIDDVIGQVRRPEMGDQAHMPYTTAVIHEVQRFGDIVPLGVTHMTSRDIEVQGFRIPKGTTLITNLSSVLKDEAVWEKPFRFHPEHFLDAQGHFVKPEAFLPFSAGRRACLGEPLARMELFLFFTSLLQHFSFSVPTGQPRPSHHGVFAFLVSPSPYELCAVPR
CYP3A4, sequence (P08684 whole entry): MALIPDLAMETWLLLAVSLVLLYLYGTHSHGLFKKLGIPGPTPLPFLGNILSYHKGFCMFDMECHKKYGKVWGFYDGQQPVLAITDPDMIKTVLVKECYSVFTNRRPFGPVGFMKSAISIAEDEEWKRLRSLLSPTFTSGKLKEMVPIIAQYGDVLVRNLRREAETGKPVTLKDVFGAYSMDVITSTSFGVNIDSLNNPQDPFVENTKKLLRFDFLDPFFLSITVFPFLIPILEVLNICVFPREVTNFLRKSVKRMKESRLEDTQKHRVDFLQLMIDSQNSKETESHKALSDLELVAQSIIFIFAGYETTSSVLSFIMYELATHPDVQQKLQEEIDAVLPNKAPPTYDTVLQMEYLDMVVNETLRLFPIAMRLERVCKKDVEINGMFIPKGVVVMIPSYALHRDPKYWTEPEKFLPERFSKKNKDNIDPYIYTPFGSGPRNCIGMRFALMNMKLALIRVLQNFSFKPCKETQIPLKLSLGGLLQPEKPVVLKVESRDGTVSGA

Take `CCS(=O)(=O)Nc1cccc(-c2cc(=O)n(-c3ccc(F)c(Cl)c3)nc2C)c1`: the 50% inhibitory concentration (IC50) was 5.07 µM in series [1] and 26.7 µM in series [2].
In the case of `CCS(=O)(=O)Nc1cccc(-c2cc(=O)n(-c3ccc(C#N)cc3)nc2C)c1`, the concentration for half-maximal inhibition (IC50) is 6.26 µM in series [1] and 39 µM in [2].
On to `CCS(=O)(=O)Nc1cccc(-c2cc(=O)n(-c3ccc(Cl)c(Cl)c3)nc2C)c1`, for which the logP in series [3] was determined as 3.82. Moreover, the figures for the AUC(0-inf) in [4] and in series [10] were 29800 ng·h/mL and 30500 ng·h/mL, respectively. The half-life in [5] was 21.6 h; in [14] it was 19.2 h. In series [6], the time of peak concentration (Tmax) turned out to be 10.3 h. Moreover, the IC50 in [1] came out at 2.65 µM; in series [2] it was 11.6 µM. For the same compound, the MRT worked out at 34.9 h in [7] and 26.9 h in [13]. In series [8], this compound showed an inhibition at 10 µM of 0%. The figures for the AUC(0-t) at 72 h in series [9] and in series [17] were 26800 ng·h/mL and 27500 ng·h/mL, respectively. In series [11], the permeability result is reported as “permeable”. In [12], the remaining at 1 h was over 99%. Moreover, the inhibition at 20 min, 10 µM in series [15] amounted to 6.7%. Further, in series [16], the maximum concentration (Cmax) turned out to be 767 ng/mL. Besides, the Vd in [18] turned out to be 2.25 L/kg. The bioavailability in [19] was 102%. The compound also had a clearance in series [20] of 1.41 mL/min/kg.
On to `CCS(=O)(=O)Nc1cccc(-c2cc(=O)n(-c3cc(Cl)cc(Cl)c3)nc2C)c1`, for which the IC50 in series [1] turned out to be 13.2 µM; in [2], 22.9 µM.
Take `CC(O)(CS(=O)(=O)c1ccc(F)cc1)C(=O)Nc1ccc(C#N)c(C(F)(F)F)c1` (centres undefined) [BICALUTAMIDE]: the IC50 in series [2] worked out at 23.8 µM.
`CCS(=O)(=O)Nc1cccc(-c2cc(=O)n(-c3ccc4ccccc4c3)nc2C)c1`: the IC50 in [1] came to 9.76 µM; in series [2], 18.3 µM.

For the origin of these results see ChEMBL document CHEMBL2396586, “Discovery of non-LBD inhibitor for androgen receptor by structure-guide design” (Bioorg Med Chem Lett, 2013).
